From ChEMBL document CHEMBL2331355, “Synthesis, structure activity relationship and mode of action of 3-substitutedphenyl-1-(2,2,8,8-tetramethyl-3,4,9,10-tetrahydro-2H,8H-pyrano[2,3-f]chromen-6-yl)-propenones as novel anticancer agents in human leukaemia HL-60 cells” (Eur J Med Chem, 2013)
Structures can show the parent of a compound that is named as a salt.

Tests used:
Type in all cases: functional
HL-60 [1] = assay: Induction of apoptosis in human HL60 cells at 4 uM after 6 hrs by PI-staining based flow cytometric analysis (reference value: 0.7 %)
HL-60 [2] = assay: Cell cycle arrest in human HL60 cells assessed as S phase cells at 4 uM after 6 hrs by PI staining-based flow cytometric analysis (reference value: 49%)
HL-60 [3] = assay: Induction of mitochondrial membrane potential loss in human HL60 cells at 4 uM after 6 hrs by rhodamine-123 staining method (reference value: 7%)
HL-60 [4] = assay: Cell cycle arrest in human HL60 cells assessed as accumulation of G0/G1 phase cells at 4 uM after 6 hrs by PI staining-based flow cytometric analysis (reference value: 48%)
HL-60 [5] = assay: Cell cycle arrest in human HL60 cells assessed as G2/M phase cells at 4 uM after 6 hrs by PI staining-based flow cytometric analysis (reference value: 3%)
PC-3 = assay: Growth inhibition of human PC3 cells at 10 uM after 48 hrs by MTT assay; details: PC-3, 48 h, read-out: GI
How it was run: (§1)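 MTT assay. Suspension or adherent cells were exposed to compound for 48 h. OD was read at 570 nm (reference 620 nm), with untreated control OD set as 100% viability. Results are percent growth inhibition, mean ± SD of three independent experiments.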

HL-60 [6] = assay: Growth inhibition of human HL60 cells at 10 uM after 48 hrs by MTT assay; details: HL-60, 48 h, read-out: GI; how it was run: as §1
MCF7 = assay: Growth inhibition of human MCF7 cells at 2 uM after 48 hrs by MTT assay; details: MCF7, 48 h, read-out: GI

`CC[C@@]1(O)C(=O)OCc2c1cc1n(c2=O)Cc2cc3ccccc3nc2-1` [CAMPTOTHECIN] gave an Activity (HL-60 [1]) of 69%, an Activity (HL-60 [2]) of 6% and an Activity (HL-60 [3]) of 51%. The Activity (HL-60 [4]) was 88% and the Activity (HL-60 [5]) was 6%.

With `O=c1[nH]cc(F)c(=O)[nH]1` [FLUOROURACIL] the inhibition of growth at 10 µM (PC-3) was 72% and the inhibition of growth at 10 µM (HL-60 [6]) was 84%.

With `COc1cccc2c1C(=O)c1c(O)c3c(c(O)c1C2=O)C[C@@](O)(C(=O)CO)C[C@@H]3O[C@H]1C[C@H](N)[C@H](O)[C@H](C)O1` [DOXORUBICIN HYDROCHLORIDE] the inhibition of growth at 2 µM (MCF7) was 90%.
